Measured values: ChEMBL document CHEMBL5653631, “A Potent and Selective ULK1 Inhibitor Suppresses Autophagy and Sensitizes Cancer Cells to Nutrient Stress” (iScience, 2018)

Tests used:
[1] = biological target: T1, Serine/threonine-protein kinase Chk1 (Homo sapiens) (UniProt O14757); assay: Inhibition of human recombinant CHK1 at 40 nM related to control ULK1
T1 sequence (whole entry): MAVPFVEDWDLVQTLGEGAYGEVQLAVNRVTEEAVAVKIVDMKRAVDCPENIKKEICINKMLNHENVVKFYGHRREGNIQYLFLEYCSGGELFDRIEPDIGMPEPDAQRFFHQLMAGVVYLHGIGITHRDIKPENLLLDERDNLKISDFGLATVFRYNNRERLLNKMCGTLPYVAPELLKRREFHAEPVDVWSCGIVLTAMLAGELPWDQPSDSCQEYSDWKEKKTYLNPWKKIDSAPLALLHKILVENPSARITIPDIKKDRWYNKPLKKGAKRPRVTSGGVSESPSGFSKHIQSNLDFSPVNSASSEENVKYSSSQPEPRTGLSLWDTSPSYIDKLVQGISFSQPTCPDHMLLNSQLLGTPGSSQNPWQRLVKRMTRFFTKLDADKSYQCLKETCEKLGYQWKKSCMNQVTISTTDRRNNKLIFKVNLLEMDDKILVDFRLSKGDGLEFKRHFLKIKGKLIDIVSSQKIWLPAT

[2] = biological target: RAC-beta serine/threonine-protein kinase (Homo sapiens) (UniProt P31751); assay: Inhibition of human recombinant AKT2 at 40 nM in presence of ATP by radiometric assay relative to control
Summary of the method: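 Panel of 327 recombinant human kinases in radiometric activity assays, each screened in duplicate at a single inhibitor concentration; percent activity remaining relative to vehicle control, percent inhibition taken as 100 minus activity remaining.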

[3] = biological target: T2, Dual specificity mitogen-activated protein kinase kinase 6 (Homo sapiens) (UniProt P52564); assay: Inhibition of human recombinant MAP2K6 at 40 nM in presence of ATP by radiometric assay relative to control
T2 sequence (whole entry): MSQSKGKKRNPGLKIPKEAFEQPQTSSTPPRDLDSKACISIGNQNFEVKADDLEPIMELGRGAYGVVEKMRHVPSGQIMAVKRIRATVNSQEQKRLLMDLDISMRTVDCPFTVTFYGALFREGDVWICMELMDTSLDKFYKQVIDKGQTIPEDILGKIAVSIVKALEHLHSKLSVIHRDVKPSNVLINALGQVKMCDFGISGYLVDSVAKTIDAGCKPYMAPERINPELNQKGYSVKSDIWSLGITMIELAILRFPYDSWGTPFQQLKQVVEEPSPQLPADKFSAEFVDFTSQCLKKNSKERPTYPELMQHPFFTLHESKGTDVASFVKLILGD

[4] = biological target: Serine/threonine-protein kinase PAK 1 (Homo sapiens) (UniProt Q13153); assay: Inhibition of human recombinant PAK1 at 500 nM related to control ULK1
[5] = biological target: Hepatocyte growth factor receptor (Homo sapiens) (UniProt P08581); assay: Inhibition of human recombinant MET at 500 nM related to control ULK1
[6] = biological target: T3, Testis-specific serine/threonine-protein kinase 4 (Homo sapiens) (UniProt Q6SA08); assay: Inhibition of human recombinant TSSK4 at 500 nM related to control ULK1
T3 sequence (whole entry): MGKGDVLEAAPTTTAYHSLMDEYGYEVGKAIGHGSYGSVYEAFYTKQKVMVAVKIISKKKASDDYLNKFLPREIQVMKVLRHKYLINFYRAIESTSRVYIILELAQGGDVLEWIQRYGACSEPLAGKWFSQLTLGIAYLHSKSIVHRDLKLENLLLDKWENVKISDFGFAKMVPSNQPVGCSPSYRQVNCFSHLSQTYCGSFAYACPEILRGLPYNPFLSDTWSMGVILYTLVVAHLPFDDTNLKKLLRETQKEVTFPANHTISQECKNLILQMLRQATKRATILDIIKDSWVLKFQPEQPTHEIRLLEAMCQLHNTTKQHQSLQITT

[7] = biological target: T4, Interleukin-1 receptor-associated kinase 4 (Homo sapiens) (UniProt Q9NWZ3); assay: Inhibition of human recombinant IRAK4 at 15 nM related to control ULK1
T4 sequence (whole entry): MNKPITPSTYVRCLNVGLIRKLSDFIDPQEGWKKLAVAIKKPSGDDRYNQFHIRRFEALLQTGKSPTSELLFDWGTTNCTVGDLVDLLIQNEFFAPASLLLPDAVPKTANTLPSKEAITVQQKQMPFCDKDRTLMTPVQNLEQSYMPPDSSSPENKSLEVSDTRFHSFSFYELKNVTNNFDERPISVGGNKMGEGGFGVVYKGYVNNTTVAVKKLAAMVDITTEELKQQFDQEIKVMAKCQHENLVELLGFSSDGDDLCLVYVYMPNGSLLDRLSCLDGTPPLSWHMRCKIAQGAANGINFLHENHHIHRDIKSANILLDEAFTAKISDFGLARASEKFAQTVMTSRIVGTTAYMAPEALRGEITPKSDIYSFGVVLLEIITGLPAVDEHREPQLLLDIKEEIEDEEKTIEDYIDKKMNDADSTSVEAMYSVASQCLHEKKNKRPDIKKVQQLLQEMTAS

[8] = biological target: Rhodopsin kinase GRK7 (Homo sapiens) (UniProt Q8WTQ7); assay: Inhibition of human recombinant GPRK7 at 15 nM related to control ULK1
Rhodopsin kinase GRK7 (Homo sapiens), sequence (Q8WTQ7 whole entry, looked up): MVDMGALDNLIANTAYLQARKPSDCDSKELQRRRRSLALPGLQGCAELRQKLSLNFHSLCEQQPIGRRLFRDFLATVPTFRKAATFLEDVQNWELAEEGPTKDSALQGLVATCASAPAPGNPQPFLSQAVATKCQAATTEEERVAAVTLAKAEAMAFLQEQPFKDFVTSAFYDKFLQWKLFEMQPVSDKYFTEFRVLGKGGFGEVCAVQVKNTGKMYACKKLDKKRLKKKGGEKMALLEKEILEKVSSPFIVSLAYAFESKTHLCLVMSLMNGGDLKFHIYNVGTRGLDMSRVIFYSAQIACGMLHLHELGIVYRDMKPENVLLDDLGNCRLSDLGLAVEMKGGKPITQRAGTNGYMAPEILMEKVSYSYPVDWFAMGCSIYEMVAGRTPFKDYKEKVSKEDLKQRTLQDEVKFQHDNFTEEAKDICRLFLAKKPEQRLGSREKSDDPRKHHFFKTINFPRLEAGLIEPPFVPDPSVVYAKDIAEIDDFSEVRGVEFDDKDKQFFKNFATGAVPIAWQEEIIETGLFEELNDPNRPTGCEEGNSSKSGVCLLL

Serine/threonine-protein kinase PAK 1 (Homo sapiens), sequence (Q13153 whole entry, looked up): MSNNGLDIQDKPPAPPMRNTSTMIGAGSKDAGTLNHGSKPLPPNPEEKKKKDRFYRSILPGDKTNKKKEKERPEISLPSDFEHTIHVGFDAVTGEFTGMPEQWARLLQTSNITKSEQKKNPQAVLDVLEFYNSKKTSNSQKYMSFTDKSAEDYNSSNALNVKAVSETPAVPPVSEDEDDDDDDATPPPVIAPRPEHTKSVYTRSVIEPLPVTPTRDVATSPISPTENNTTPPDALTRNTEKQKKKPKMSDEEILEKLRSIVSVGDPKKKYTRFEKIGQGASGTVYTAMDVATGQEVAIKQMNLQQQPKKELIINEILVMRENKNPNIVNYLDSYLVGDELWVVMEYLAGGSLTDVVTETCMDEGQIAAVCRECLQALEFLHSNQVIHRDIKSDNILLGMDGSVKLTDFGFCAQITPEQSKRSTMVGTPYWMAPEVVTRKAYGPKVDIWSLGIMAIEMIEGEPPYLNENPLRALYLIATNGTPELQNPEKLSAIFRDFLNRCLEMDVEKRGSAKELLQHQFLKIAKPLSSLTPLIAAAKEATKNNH
Hepatocyte growth factor receptor (Homo sapiens), sequence (P08581 whole entry, looked up): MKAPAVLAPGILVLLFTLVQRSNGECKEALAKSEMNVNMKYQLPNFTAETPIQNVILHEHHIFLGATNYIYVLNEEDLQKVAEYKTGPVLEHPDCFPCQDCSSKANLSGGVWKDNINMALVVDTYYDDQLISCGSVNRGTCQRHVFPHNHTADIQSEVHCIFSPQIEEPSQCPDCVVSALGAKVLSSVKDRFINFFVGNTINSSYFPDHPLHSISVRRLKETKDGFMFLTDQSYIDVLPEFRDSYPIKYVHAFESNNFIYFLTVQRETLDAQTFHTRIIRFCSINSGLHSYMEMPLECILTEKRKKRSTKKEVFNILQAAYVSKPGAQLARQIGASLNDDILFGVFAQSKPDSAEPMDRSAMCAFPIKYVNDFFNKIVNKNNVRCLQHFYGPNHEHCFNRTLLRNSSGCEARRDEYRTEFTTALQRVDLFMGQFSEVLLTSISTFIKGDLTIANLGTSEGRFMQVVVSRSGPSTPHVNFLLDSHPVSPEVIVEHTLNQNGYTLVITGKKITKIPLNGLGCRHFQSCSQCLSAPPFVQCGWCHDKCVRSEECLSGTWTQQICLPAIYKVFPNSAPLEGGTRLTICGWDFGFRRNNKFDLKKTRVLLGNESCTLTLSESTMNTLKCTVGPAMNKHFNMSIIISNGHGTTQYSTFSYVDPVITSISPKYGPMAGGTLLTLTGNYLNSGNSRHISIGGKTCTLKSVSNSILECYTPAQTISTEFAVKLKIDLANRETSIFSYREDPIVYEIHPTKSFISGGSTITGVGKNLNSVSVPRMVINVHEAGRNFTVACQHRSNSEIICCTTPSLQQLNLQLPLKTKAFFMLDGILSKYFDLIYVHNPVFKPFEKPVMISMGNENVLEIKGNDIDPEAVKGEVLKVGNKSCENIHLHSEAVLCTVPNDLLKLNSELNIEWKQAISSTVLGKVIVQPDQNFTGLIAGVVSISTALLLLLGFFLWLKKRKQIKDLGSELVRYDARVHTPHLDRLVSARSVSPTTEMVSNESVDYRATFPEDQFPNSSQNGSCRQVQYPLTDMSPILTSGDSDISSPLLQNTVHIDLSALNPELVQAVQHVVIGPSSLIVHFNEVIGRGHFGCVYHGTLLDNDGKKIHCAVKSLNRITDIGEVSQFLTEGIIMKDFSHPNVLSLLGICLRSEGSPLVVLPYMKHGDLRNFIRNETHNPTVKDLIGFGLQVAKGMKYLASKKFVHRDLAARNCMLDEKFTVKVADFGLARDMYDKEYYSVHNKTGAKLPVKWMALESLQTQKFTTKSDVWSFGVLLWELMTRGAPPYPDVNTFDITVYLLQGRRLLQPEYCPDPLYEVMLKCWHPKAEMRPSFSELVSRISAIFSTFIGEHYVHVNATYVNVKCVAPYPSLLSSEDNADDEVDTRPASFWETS
RAC-beta serine/threonine-protein kinase (Homo sapiens), sequence (P31751 whole entry): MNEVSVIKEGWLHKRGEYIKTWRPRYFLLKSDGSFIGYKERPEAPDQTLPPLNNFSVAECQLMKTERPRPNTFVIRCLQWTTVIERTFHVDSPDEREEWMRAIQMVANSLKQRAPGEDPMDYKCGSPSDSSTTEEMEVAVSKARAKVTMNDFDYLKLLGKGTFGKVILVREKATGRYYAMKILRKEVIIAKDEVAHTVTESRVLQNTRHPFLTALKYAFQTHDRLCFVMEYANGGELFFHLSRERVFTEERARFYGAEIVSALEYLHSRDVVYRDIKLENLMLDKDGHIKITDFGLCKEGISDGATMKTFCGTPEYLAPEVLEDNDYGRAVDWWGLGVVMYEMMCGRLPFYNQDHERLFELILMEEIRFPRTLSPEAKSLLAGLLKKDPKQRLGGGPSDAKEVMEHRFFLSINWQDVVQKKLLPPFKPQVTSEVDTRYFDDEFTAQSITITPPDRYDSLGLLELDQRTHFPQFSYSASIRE

O=C(N[C@@H](C1CC1)C(F)(F)F)c1cc(-c2cnn3cc(-c4ccc(F)cc4)cnc23)cs1
fold change (FC) [1]: 0
inhibition [2]: 10%
inhibition [3]: 0%

CNC(=O)c1ccccc1Oc1nc(Nc2cc(OC)c(OC)c(OC)c2)ncc1Br
fold change (FC) [4]: 0.27
fold change (FC) [5]: 0.43
fold change (FC) [6]: 0

CC(C)[C@H](NC(=O)c1cc(-c2cnn3cc(-c4ccc(OCCN5CCCCC5)cc4)cnc23)cs1)C(F)(F)F
fold change (FC) [7]: 0
fold change (FC) [8]: 0
